# Assay results reported in ChEMBL document CHEMBL3243989, “Antibacterial N-[omega, omega'-bis(alicyclic and aryl)-sec-alkyl]poly(methylene)triamine and -tetramine hydrochloride salts” (J Med Chem, 1979).
# The source made the active and inactive calls. No cut-off for these calls is given here.
# Legend:
# Proteus vulgaris = experiment: Antibacterial activity against Proteus vulgaris MB838 assessed as growth inhibition at 200 ug/mL; assay type: functional, organism-based
# Pseudomonas aeruginosa [1] = experiment: Antibacterial activity against Pseudomonas aeruginosa MB418 assessed as growth inhibition; assay type: functional
# Method in brief: (§1)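 MIC (µg/mL) by in vitro growth inhibition in an assay system at pH 7.4. Tetracycline was run routinely to check medium, incubation conditions and inoculum virility.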
# Pseudomonas aeruginosa [2] = experiment: Antibacterial activity against Pseudomonas aeruginosa MB2245 assessed as growth inhibition; assay type: functional; method in brief: as §1
# Staphylococcus aureus [3] = experiment: Antibacterial activity against Staphylococcus aureus MB108 assessed as growth inhibition; assay type: functional; method in brief: as §1
# Staphylococcus aureus [4] = experiment: Antibacterial activity against Staphylococcus aureus MB2865 assessed as growth inhibition; assay type: functional; method in brief: as §1
# Bacillus subtilis = experiment: Antibacterial activity against Bacillus subtilis MB964 assessed as growth inhibition; assay type: functional; method in brief: as §1
# Salmonella = experiment: Antibacterial activity against Salmonella schottmuelleri MB2837 assessed as growth inhibition; assay type: functional; method in brief: as §1
# Escherichia coli = experiment: Antibacterial activity against Escherichia coli MB2884 assessed as growth inhibition; assay type: functional; method in brief: as §1
# Klebsiella aerogenes = experiment: Antibacterial activity against Klebsiella aerogenes MB1503 assessed as growth inhibition; assay type: functional; method in brief: as §1
# [5] = tested on: Bordetella bronchiseptica; experiment: Antibacterial activity against Bordetella bronchiseptica MB3551 assessed as growth inhibition; assay type: functional; method in brief: as §1
# [6] = tested on: Bordetella bronchiseptica; experiment: Antibacterial activity against Bordetella bronchiseptica MB905 assessed as growth inhibition; assay type: functional; method in brief: as §1
# Streptococcus pyogenes = experiment: Antibacterial activity against Streptococcus pyogenes assessed as growth inhibition at 2 to 8 ug/mL; assay type: functional, organism-based
# Pasteurella multocida = experiment: Antibacterial activity against Pasteurella multocida MB7 assessed as growth inhibition at 2 to 8 ug/mL; assay type: functional, organism-based
# [7] = tested on: Corynebacterium pseudodiphtheriticum; experiment: Antibacterial activity against Corynebacterium pseudodiphtheriticum assessed as growth inhibition at 2 to 8 ug/mL; assay type: functional, organism-based
Structure (SMILES),growth inhibition (GI) (Proteus vulgaris),MIC (Pseudomonas aeruginosa [1]),MIC (Pseudomonas aeruginosa [2]),MIC (Staphylococcus aureus [3]),MIC (Staphylococcus aureus [4]),MIC (Bacillus subtilis),MIC (Salmonella),MIC (Escherichia coli),MIC (Klebsiella aerogenes),MIC [5],MIC [6],growth inhibition (GI) (Streptococcus pyogenes),growth inhibition (GI) (Pasteurella multocida),growth inhibition (GI) [7]
CC1(C)C2CCC(C2)C1CCC(CCC1C2CCC(C2)C1(C)C)NCCNCCNCCN.Cl (stereo not given),inactive,50 µg/mL,30 µg/mL,4 µg/mL,30 µg/mL,4 µg/mL,4 µg/mL,8 µg/mL,8 µg/mL,10 µg/mL,4 µg/mL,Active,Active,inactive
CC(C)(C)c1ccc(CCCC(CCCc2ccc(C(C)(C)C)cc2)NCCCNCCCN)cc1.Cl,inactive,80 µg/mL,40 µg/mL,20 µg/mL,10 µg/mL,8 µg/mL,8 µg/mL,40 µg/mL,40 µg/mL,8 µg/mL,8 µg/mL,Active,Active,inactive
CC1(C)C2CCC(C2)C1CCC(CCC1C2CCC(C2)C1(C)C)NCCCNCCNCCCN.Cl (stereo not given),inactive,30 µg/mL,15 µg/mL,4 µg/mL,8 µg/mL,4 µg/mL,4 µg/mL,30 µg/mL,15 µg/mL,4 µg/mL,4 µg/mL,Active,Active,inactive
CC1(C)C2CCC(C2)C1CCC(CCC1C2CCC(C2)C1(C)C)NCCNCCNCCCN.Cl (stereo not given),inactive,60 µg/mL,60 µg/mL,20 µg/mL,6 µg/mL,6 µg/mL,6 µg/mL,10 µg/mL,10 µg/mL,30 µg/mL,6 µg/mL,Active,Active,inactive
Cl.NCCCNCCCNC(CCCCC1CCCCC1)CCCCC1CCCCC1,inactive,10 µg/mL,15 µg/mL,10 µg/mL,20 µg/mL,8 µg/mL,6 µg/mL,20 µg/mL,20 µg/mL,4 µg/mL,4 µg/mL,Active,Active,inactive
Cl.NCCCNCCCNC(CC1CCCCC1)CC1CCCCC1,inactive,60 µg/mL,40 µg/mL,30 µg/mL,40 µg/mL,10 µg/mL,4 µg/mL,40 µg/mL,8 µg/mL,6 µg/mL,4 µg/mL,Active,Active,inactive
CC1(C)C2CCC(C2)C1CCC(CCC1C2CCC(C2)C1(C)C)NCCCNCCCNCCCN.Cl (stereo not given),inactive,8 µg/mL,8 µg/mL,15 µg/mL,8 µg/mL,2 µg/mL,6 µg/mL,10 µg/mL,30 µg/mL,2 µg/mL,2 µg/mL,Active,Active,inactive
Cl.NCCNCCNCCNC(CCC1CCCCC1)CCC1CCCCC1,inactive,40 µg/mL,30 µg/mL,6 µg/mL,30 µg/mL,6 µg/mL,4 µg/mL,20 µg/mL,15 µg/mL,4 µg/mL,6 µg/mL,Active,Active,inactive
Cl.NCCNCCNC(CCC1CCCCC1)CCC1CCCCC1,inactive,100 µg/mL,100 µg/mL,4 µg/mL,15 µg/mL,4 µg/mL,2 µg/mL,10 µg/mL,8 µg/mL,4 µg/mL,4 µg/mL,Active,Active,inactive
CC(C)(C)c1ccc(CCCC(CCCc2ccc(C(C)(C)C)cc2)NCCNCCNCCN)cc1.Cl,inactive,100 µg/mL,100 µg/mL,20 µg/mL,30 µg/mL,15 µg/mL,8 µg/mL,60 µg/mL,50 µg/mL,60 µg/mL,8 µg/mL,Active,Active,inactive
CC1(C)C2CCC(C2)C1CCC(CCC1C2CCC(C2)C1(C)C)NCCNCCN.Cl (stereo not given),inactive,200 µg/mL,> 200 µg/mL,6 µg/mL,6 µg/mL,6 µg/mL,50 µg/mL,4 µg/mL,10 µg/mL,4 µg/mL,4 µg/mL,Active,Active,inactive
CN(C)[C@@H]1C(O)=C(C(N)=O)C(=O)[C@@]2(O)C(O)=C3C(=O)c4c(O)cccc4[C@@](C)(O)[C@H]3C[C@@H]12 [TETRACYCLINE],inactive,20 µg/mL,30 µg/mL,2 µg/mL,2 µg/mL,2 µg/mL,2 µg/mL,30 µg/mL,2 µg/mL,2 µg/mL,2 µg/mL,Active,Active,inactive
Cc1ccc(C(C)(C)C)cc1CCCC(CCCc1cc(C(C)(C)C)ccc1C)NCCCNCCCNCCCN.Cl,inactive,40 µg/mL,50 µg/mL,20 µg/mL,8 µg/mL,6 µg/mL,8 µg/mL,100 µg/mL,200 µg/mL,8 µg/mL,8 µg/mL,Active,Active,inactive
CC1(C)C2CCC(C2)C1CCC(CCC1C2CCC(C2)C1(C)C)NCCCN(CCCN)CCCN.Cl (stereo not given),inactive,50 µg/mL,30 µg/mL,6 µg/mL,4 µg/mL,4 µg/mL,4 µg/mL,50 µg/mL,30 µg/mL,2 µg/mL,4 µg/mL,Active,Active,inactive
CC1(C)C2CCC(C2)C1CCC(CCC1C2CCC(C2)C1(C)C)NCCN(CCN)CCN.Cl (stereo not given),inactive,50 µg/mL,8 µg/mL,4 µg/mL,8 µg/mL,4 µg/mL,4 µg/mL,8 µg/mL,8 µg/mL,4 µg/mL,4 µg/mL,Active,Active,inactive
Cl.NCCCNCC(O)CNC(CCC1CCCCC1)CCC1CCCCC1 (stereo not given),–,20 µg/mL,8 µg/mL,8 µg/mL,15 µg/mL,4 µg/mL,4 µg/mL,8 µg/mL,6 µg/mL,4 µg/mL,4 µg/mL,–,–,–
Cl.NCCCNCCCNC(CCC1CCCCC1)CCC1CCCCC1,inactive,30 µg/mL,15 µg/mL,2 µg/mL,10 µg/mL,2 µg/mL,2 µg/mL,15 µg/mL,6 µg/mL,2 µg/mL,2 µg/mL,Active,Active,inactive
CC(C)c1ccc(CCC(CCc2ccc(C(C)C)cc2)NCCNCCNCCN)cc1.Cl,inactive,40 µg/mL,60 µg/mL,6 µg/mL,30 µg/mL,6 µg/mL,4 µg/mL,30 µg/mL,40 µg/mL,15 µg/mL,8 µg/mL,Active,Active,inactive
CC1(C)C2CCC(C2)C1CCC(CCC1C2CCC(C2)C1(C)C)NCCCNCCCN.Cl (stereo not given),inactive,8 µg/mL,10 µg/mL,4 µg/mL,10 µg/mL,4 µg/mL,4 µg/mL,8 µg/mL,4 µg/mL,4 µg/mL,4 µg/mL,Active,Active,inactive
CC(C)c1ccc(CCC(CCc2ccc(C(C)C)cc2)NCCCNCCCN)cc1.Cl,inactive,10 µg/mL,10 µg/mL,8 µg/mL,8 µg/mL,4 µg/mL,4 µg/mL,8 µg/mL,–,4 µg/mL,4 µg/mL,Active,Active,inactive
